Source: PubChem
MT1-MMP txn act: activates MT1-MMP transcription. 0.16% of 86,000 active. HT1080 MT1-MMP promoter luciferase reporter, luminescence, overnight; hits give high values. activation factor at 10 µM;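 active = activation factor of at least 2 for MT1-MMP transcription at 10 µM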
Pyk2 oligo antag: blocks oligomerization of human Pyk2 in cells | Q14289 | Q293 cells, Pyk2 FERM NanoBiT luminescence; hits give low values | z-score (the deposit names both 25 µM and 10 µM) | 0.83% of 99,000 active;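 active = Z-score of -3 or lower, scaled per plate to the spread of control and sample wells; inactive = z-score above -3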;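 also: negative z-score means lost luminescence so less FERM oligomerization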
Target sequence (Q14289 whole entry, looked up): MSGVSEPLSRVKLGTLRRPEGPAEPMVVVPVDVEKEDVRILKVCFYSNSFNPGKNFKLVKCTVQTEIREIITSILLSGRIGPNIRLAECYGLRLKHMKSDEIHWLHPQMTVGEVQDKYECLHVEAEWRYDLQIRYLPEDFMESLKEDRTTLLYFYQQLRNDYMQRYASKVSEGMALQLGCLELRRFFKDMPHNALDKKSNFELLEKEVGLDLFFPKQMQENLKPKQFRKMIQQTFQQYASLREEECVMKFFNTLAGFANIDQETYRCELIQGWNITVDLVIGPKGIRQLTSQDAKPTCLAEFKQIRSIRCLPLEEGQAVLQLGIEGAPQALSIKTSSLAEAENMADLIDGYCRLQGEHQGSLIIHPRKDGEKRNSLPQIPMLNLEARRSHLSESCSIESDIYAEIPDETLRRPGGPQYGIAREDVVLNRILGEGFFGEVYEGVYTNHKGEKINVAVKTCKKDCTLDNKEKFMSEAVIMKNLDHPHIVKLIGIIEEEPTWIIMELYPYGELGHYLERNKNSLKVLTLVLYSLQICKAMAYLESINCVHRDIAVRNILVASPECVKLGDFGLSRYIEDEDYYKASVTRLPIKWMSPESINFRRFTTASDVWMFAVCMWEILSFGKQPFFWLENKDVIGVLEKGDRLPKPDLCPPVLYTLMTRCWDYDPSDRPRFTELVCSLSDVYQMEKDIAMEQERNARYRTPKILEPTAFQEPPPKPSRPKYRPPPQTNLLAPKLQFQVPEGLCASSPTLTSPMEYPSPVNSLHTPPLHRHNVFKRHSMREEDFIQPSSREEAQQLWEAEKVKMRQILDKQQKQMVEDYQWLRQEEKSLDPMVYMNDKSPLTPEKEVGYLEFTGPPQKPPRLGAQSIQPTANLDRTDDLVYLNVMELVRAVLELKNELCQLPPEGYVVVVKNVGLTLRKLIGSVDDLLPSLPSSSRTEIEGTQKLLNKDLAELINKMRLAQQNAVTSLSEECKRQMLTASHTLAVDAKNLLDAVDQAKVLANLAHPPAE
H69AR growth 86K: growth inhibitors of human H69AR lung tumor cells; H69AR lung tumor viability, ATP luminescence, 72 h; hits give low values; viability, % at 10 µM; 6% of 85,000 active;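 active = viability at or below 40%; inactive = viability above 40%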;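 also: multidrug resistant small cell line overexpressing MRP-1 efflux transporter; 100% = mean luminescence of untreated control wells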
Fibroblast inh: blocks proliferation of human lung fibroblasts; 1.1% of 85,000 active; LL 47 human lung fibroblast viability, ATP luminescence; hits give low values; viability, % at 10 µM;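 active = viability at or below 50% in the single dose screen; inactive = viability above 50%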;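 also: compound exposure lasted 72 h before the ATP readout; 100% = median luminescence of untreated cell-only wells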
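Material: human LL 47 lung fibroblast cells; quantity: 1,150 cells/well; medium: IMEM plus 15% FBS; doses: 0.1% DMSO in all compound wells; timing: overnight attachment after seeding, then 72 h compound exposure at 37 °C; detection: CellTiter-Glo luminescence; measure: % viability of median cell-only signal; controls: cell-only wells, no compound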
Jurkat viability: reduces viability or proliferation of Jurkat cells; Jurkat E6.1 viability, ATP luminescence, 48 h; inhibition, % at 4 µM; 1.2% of 56,000 active;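 active = inhibition above the mean inhibition of all tested compounds plus 3 SD, cut at about 28% in these data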
HUVEC prolif 384: inhibitors of human endothelial cell proliferation; HUVEC proliferation, CellTiter-Glo luminescence, 72 h; hits give low values; viability, % at 10 µM (by protocol); 1.1% of 86,000 active;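 active = viability at or below 30%; inactive = viability above 30%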;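 also: 100% = median luminescence of DMSO-only cell control wells on each plate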
The depositor's hits bear a star; x = no result given. An excerpt weighted towards active compounds, which were near 5.9% of everything screened.

SMILES	MT1-MMP txn act	Pyk2 oligo antag	H69AR growth 86K	Fibroblast inh	Jurkat viability	HUVEC prolif 384
S=C(Nc1ccc(N2CCOCC2)cc1)Nc1ccc2nc(-c3ccco3)c(-c3ccco3)nc2c1	x	-1.5	33*	113	x	54
Cc1nc2ccc(NC(=O)NCCCO)cc2s1	x	0.17	97	101	x	105
Cc1ccc(-n2nnnc2SCC(=O)N2c3ccccc3NC(=O)C2(C)C)cc1	1	-0.07	80	88	-2	92
CCOC(=O)c1oc2ccc(CNC3CCCCC3)c(Cl)c2c1C	1.3	0.4	18*	95	x	29*
Fc1ccc(Br)cc1C1C=C(c2ccc(Br)cc2)Nc2ncnn21 (centres undefined)	1	-2.8	18*	60	x	63
COc1ccc2nc3oc(C(=O)NC4CCN(Cc5ccccc5)CC4)cc3cc2c1	1.2	-1	75	76	-3	89
CCOc1cc(NC(=O)C2CC2)c(OCC)cc1NC(=O)c1cccnc1	1.7	x	89	100	1	86
COc1ccc(S(=O)(=O)NCCSCc2ccccc2C)cc1Br	x	-1.6	x	x	x	x
CC(=O)/C(=C/N(C)C)Sc1ccc(C)cc1	x	1.3	98	96	x	86
CN(C)c1ccc(-c2nn3c(-c4ccccc4Cl)nnc3s2)cc1	0.6	-0.57	30*	54	82*	35
C[C@@]1(C(NC(=O)c2ccccc2)c2ccc(-c3ccccc3)cc2)C[C@H]1C1CCCCC1 (some centres undefined)	1.1	x	x	x	x	x
COC(=O)c1ccccc1NC(=O)c1ccc(-c2ccccc2F)o1	1.1	-0.12	13*	68	0	36
Cc1ccc(Cl)cc1N1CCN(C(=O)COc2ccc(S(=O)(=O)NC(C)C)cc2)CC1	1.1	x	52	90	54*	64
Oc1[nH]c2ccccc2c1N=Nc1nc2ccccc2s1	x	0.51	x	x	x	x
Cc1ccc(NC(=O)c2c(O)c3ccccc3n(C)c2=O)nc1	1.4	0.52	13*	31*	x	126
Cc1ccc2cc(CN(CC3CCCO3)C(=O)NC3CCCCC3)c(=O)[nH]c2c1C (centres undefined)	0.9	-0.63	28*	82	4	83
Cc1ccc(C(=O)COC(=O)C2CC(=O)N(c3nc(-c4ccccc4)cs3)C2)cc1 (centres undefined)	x	1.6	x	x	x	x
Fc1ccc(CNc2ncnc3c2cnn3-c2ccccc2)cc1	1.3	-1.1	37*	88	11	86
O=C(Nc1ccc(F)cc1)N(Cc1ccco1)Cc1cc2cc3c(cc2[nH]c1=O)OCO3	1.2	0.42	31*	94	-4	77
COC(=O)C1=C(CCc2ccccc2)NC(=O)NC1c1ccc(Br)cc1 (centres undefined)	1.1	x	x	x	x	x
CCc1ccc(/C=c2\s/c(=C\C(=O)C(C)(C)C)[nH]c2=O)cc1	x	-2.3	14*	84	x	47
CO/N=C(/CS(=O)(=O)c1ccc(C)cc1)c1ccc(OC)cc1	1	-1.1	36*	99	x	94
COc1cc(C(=O)Nc2sc3c(c2C(=O)NCc2ccco2)CCCC3)cc(OC)c1OC	1.3	-2.5	60	87	x	68
COc1cc(NS(=O)(=O)c2ccc(OC)c(C)c2C)c(OC)cc1Cl	0.5	-1.8	22*	96	79*	58
CN(CCOc1ccccc1)S(=O)(=O)c1ccc2oc3ccccc3c2c1	x	-1.4	x	x	x	x
SMILES	MT1-MMP txn act	Pyk2 oligo antag	H69AR growth 86K	Fibroblast inh	Jurkat viability	HUVEC prolif 384
CC1CCCCN1C(=O)/C(=C\c1ccccc1)c1ccccc1 (centres undefined)	x	-2.1	x	x	x	x
CCCCn1c(N)c(N(CCC(C)C)C(=O)CSc2nnc(C)s2)c(=O)[nH]c1=O	0.9	0.61	91	95	-1	97
CC(c1ccccc1)C1C(C#N)=C(N)OC2=C1C(=O)CC(C)(C)C2 (centres undefined)	1	-1	42	108	5	93
Cn1c(C(=O)NCCN2CCc3ccccc3C2)cc2c(=O)n(C)c3ccccc3c21	1.1	x	15*	84	4	74
Cc1ccc(N2CC(C(=O)Nc3nccs3)CC2=O)cc1Cl (centres undefined)	1	-0.63	87	29*	x	17*
CCCCn1nnnc1SCC(=O)NNC(=O)C1CCCCC1	x	1.1	x	x	x	x
COc1ccc(Nc2nc(N3CCCCC3)nc3ccccc23)c(OC)c1	1.3	-1.4	9.0*	77	x	72
COc1ccc(-n2c(NCCN(C)C)nc3sc4c(c3c2=O)CCCCC4)cc1	1.1	0.07	52	80	x	76
